Laboratory results taken from ChEMBL document CHEMBL1155225, “Investigation of functionally liver selective glucokinase activators for the treatment of type 2 diabetes” (J Med Chem, 2009).
Converted amounts (≈) assume the structure as drawn. The source made the active and inactive calls. The calls are words filed in the database; no cut-off is given here.

What was measured:
Mus musculus [1] = experiment: Reduction in glucose excursion in C57BL/6 mouse at 50 mg/kg, po in microemulsion administered 30 mins before glucose challenge measured at 4 hrs postdose by oral glucose tolerance test; format: functional, organism-based; parameters: dose 50 mg/kg; settings: C57BL6
How it was run: (§1)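 C57BL6 mice grouped by matched 0-h plasma glucose; compound given by oral gavage (5 mL/kg) at 50 mg/kg (or 72 mg/kg) in microemulsion (Cremophor RH40, corn oil-monodiglyceride, propylene glycol, ethanol; diluted 2:3 with water) or in water; oral glucose 1 g/kg 30 min later. Blood sampled at 0.5, 1, 2 and 4 h post-dosing for glucose (meter) and insulin; % reduction from control.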

[2] = target: T1, Hexokinase-4 (Homo sapiens) (UniProt P35557); experiment: Activation of His-tagged human recombinant liver glucokinase expressed in Escherichia coli BL21 (DE3) assessed as drug level required for half-maximal activation; format: single protein
T1 sequence (whole entry): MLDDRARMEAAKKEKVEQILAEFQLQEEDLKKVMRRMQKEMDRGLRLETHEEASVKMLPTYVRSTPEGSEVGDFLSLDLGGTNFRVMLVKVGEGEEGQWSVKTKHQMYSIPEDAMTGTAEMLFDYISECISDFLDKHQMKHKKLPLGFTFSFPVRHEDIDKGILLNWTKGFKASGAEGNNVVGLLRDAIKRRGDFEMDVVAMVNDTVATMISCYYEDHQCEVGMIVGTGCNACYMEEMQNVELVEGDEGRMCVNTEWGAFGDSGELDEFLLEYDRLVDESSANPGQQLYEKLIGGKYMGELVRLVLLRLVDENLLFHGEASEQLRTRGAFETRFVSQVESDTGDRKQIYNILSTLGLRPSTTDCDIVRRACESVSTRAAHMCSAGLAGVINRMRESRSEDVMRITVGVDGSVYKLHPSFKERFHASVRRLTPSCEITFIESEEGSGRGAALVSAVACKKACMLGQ
How it was run: (§2)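 Recombinant human liver GK (aa 17-466), His-tagged, expressed in E. coli BL21 Star (DE3), nickel affinity purified, tag cleaved (GPGSM left), then anion exchange and gel filtration to >95%.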

[3] = Intrinsic solubility in neutral pH by HPLC analysis; format: physicochemical
[4] = Permeability at 5 to 10 uM at pH 4, 6.8 and 8 by PAMPA; settings: pH 4, 6.8, 8, 10 µM
[5] = Metabolic stability in human liver microsomes assessed as half life; format: ADME, Microsome
How it was run: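 Compound incubated at 1 μM with human liver microsomes plus selected cofactors (NADPH, UDPGA); clearance followed at 4 time points as % test compound remaining, giving half-life.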

[6] = target: T2, Hexokinase-4 (Rattus norvegicus) (UniProt P17712); experiment: Activation of glucokinase-mediated of glucose phosphorylation in Sprague-Dawley rat hepatocytes assessed as release of [3H]H2O from [2-3H]glucose at 30 uM after 3 hrs; format: cell-based; settings: Hepatocyte
T2 sequence (whole entry): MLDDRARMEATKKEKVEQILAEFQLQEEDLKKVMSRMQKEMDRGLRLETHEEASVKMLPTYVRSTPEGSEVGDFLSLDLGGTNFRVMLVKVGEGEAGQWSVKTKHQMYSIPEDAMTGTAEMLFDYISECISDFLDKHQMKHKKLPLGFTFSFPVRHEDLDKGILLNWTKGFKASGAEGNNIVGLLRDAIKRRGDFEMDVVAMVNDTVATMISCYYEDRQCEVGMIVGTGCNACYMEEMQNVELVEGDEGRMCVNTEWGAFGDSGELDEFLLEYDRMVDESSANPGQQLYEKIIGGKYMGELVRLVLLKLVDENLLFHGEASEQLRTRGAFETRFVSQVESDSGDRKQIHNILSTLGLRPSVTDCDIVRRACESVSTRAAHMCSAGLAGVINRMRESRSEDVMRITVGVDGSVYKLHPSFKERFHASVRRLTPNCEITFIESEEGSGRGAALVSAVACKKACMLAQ
How it was run: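 Hepatocytes from overnight-fasted male Sprague-Dawley rats by collagenase perfusion, cultured 16-20 h at 37 °C, 5% CO2 in serum-free DMEM with 5 mM glucose plus dexamethasone. Preincubated 3 h at 37 °C in serum-free DMEM, 5 mM glucose, with DMSO or 30 μM compound, then 30 min with [2-3H]glucose. Medium collected into 0.1 M HCl; detritiated glucose (nmol/h per 10^6 cells) as % increase over vehicle; quadruplicate, mean ± SEM, Student's t test.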

[7] = Aqueous solubility by HPLC analysis; format: physicochemical; settings: buffer
Mus musculus [8] = experiment: Reduction in glucose excursion in C57BL/6 mouse at 50 mg/kg, po in water administered 30 mins before glucose challenge measured at 2 hrs postdose by oral glucose tolerance test; format: functional, C57BL6; parameters: scale not given: the % may be the effect or the level left; how it was run: as §1
Mus musculus [9] = experiment: Reduction in glucose excursion in C57BL/6 mouse at 50 mg/kg, po in water administered 30 mins before glucose challenge measured at 1 hr postdose by oral glucose tolerance test; format: functional, C57BL6; parameters: scale not given: the % may be the effect or the level left; how it was run: as §1
Mus musculus [10] = experiment: Reduction in glucose excursion in C57BL/6 mouse at 50 mg/kg, po in microemulsion administered 30 mins before glucose challenge measured at 0.5 hrs postdose by oral glucose tolerance test; format: functional, C57BL6; parameters: scale not given: the % may be the effect or the level left; how it was run: as §1
[11] = Aqueous solubility in water by HPLC analysis; format: physicochemical
Mus musculus [12] = experiment: Reduction in glucose excursion in C57BL/6 mouse at 72 mg/kg, po in microemulsion administered 30 mins before glucose challenge measured up to 6 hrs postdose by oral glucose tolerance test; format: functional, organism-based; parameters: dose 72 mg/kg; settings: C57BL6
Mus musculus [13] = experiment: Increase in insulin release from beta cells in po dosed C57BL/6 mouse after glucose challenge; format: functional, organism-based; settings: C57BL6
[14] = target: T1, Hexokinase-4 (Homo sapiens); experiment: Activation of His-tagged human recombinant liver glucokinase expressed in Escherichia coli BL21 (DE3) assessed as drug level required for half-maximal activation for sigmoid activation curve; how it was run: as §2
Mus musculus [15] = experiment: Increase in basal insulin release from beta cells in po dosed C57BL/6 mouse; format: functional, organism-based; settings: C57BL6

Row | Activity [2] | logPm [4] | half-life [5] | Activity [6] | Compound | other results
1 | – | – | – | – | CCCC(=O)NS(=O)(=O)c1ccc(C(CC2CCCC2)C(=O)Nc2nc3ccc(OC)nc3s2)cc1 (stereo not drawn) [listing 1 of 2 here] | Activity (Mus musculus [1]): inactive
2 | 2810 nM | -4.3 | 22.6 min | – | COc1ccc2nc(NC(=O)C(CC3CCCC3)c3ccc(S(=O)(=O)NCCC(=O)O)cc3)sc2n1 (stereo not drawn) | solubility [3]: > 570 µg/mL; Activity (Mus musculus [1]): inactive
3 | 726 nM | – | – | 32% | COc1ccc2nc(NC(=O)C(CC3CCCC3)c3ccc(S(=O)(=O)NCc4ccccc4)cc3)sc2n1 (stereo not drawn) | –
4 | 66 nM | -5.2 | 6.2 min | 230% | COc1ccc2nc(NC(=O)C(CC3CCCC3)c3ccc(S(=O)(=O)N4CCCCC4)cc3)sc2n1 (stereo not drawn) | –
5 | 263 nM | -5.4 | 26.2 min | – | COc1ccc2nc(NC(=O)C(CC3CCCC3)c3ccc(S(=O)(=O)N(C)Cc4ccccc4)cc3)sc2n1 (stereo not drawn) | Activity (Mus musculus [1]): inactive
6 | 180 nM | – | – | – | COc1ccc2nc(NC(=O)C(CC3CCCC3)c3ccc(S(=O)(=O)NCc4ccccn4)cc3)sc2n1 (stereo not drawn) | solubility [7]: 10 µg/mL (≈ 18.1 µM)
7 | 73 nM | – | – | – | COc1ccc2nc(NC(=O)C(CC3CCCC3)c3ccc(S(=O)(=O)N(C(C)C)C(C)C)cc3)sc2n1 (stereo not drawn) | –
8 | 266 nM | -5.2 | 19.5 min | – | COc1ccc2nc(NC(=O)C(CC3CCCC3)c3ccc(S(=O)(=O)NC4CC4)cc3)sc2n1 (stereo not drawn) | –
9 | 153 nM | – | – | 281% | COc1ccc2nc(NC(=O)C(CC3CCCC3)c3ccc(S(=O)(=O)N4CCOCC4)cc3)sc2n1 (stereo not drawn) | –
10 | 42 nM | -5.9 | 5.8 min | 345% | CCN(CC)S(=O)(=O)c1ccc(C(CC2CCCC2)C(=O)Nc2nc3ccc(OC)nc3s2)cc1 (stereo not drawn) | –
11 | 181 nM | – | – | – | CCCCN(CCCC)S(=O)(=O)c1ccc(C(CC2CCCC2)C(=O)Nc2nc3ccc(OC)nc3s2)cc1 (stereo not drawn) | –
12 | 892 nM | -4.9 | 290 min | 14% | COc1ccc2nc(NC(=O)C(CC3CCCC3)c3ccc(S(=O)(=O)NCc4ccco4)cc3)sc2n1 (stereo not drawn) | Activity (Mus musculus [1]): inactive
13 | 61 nM | -5 | 15.7 min | 85% | COCCNS(=O)(=O)c1ccc(C(CC2CCCC2)C(=O)Nc2nc3ccc(OC)nc3s2)cc1 (stereo not drawn) | Activity (Mus musculus [1]): inactive
14 | 323 nM | – | – | 219% | COc1ccc2nc(NC(=O)C(CC3CCCC3)c3ccc(S(=O)(=O)Nc4cccnc4)cc3)sc2n1 (stereo not drawn) | –
15 | 109 nM | -5.1 | 5.1 min | 67% | COc1ccc2nc(NC(=O)C(CC3CCCC3)c3ccc(S(=O)(=O)N(C)Cc4ccco4)cc3)sc2n1 (stereo not drawn) | –
16 | 35 nM | – | – | – | CCCN(CCC)S(=O)(=O)c1ccc(C(CC2CCCC2)C(=O)Nc2nc3ccc(OC)nc3s2)cc1 (stereo not drawn) | –
17 | 147 nM | -4.4 | 10 min | – | COc1ccc2nc(NC(=O)C(CC3CCCC3)c3ccc(S(=O)(=O)N(C)CCO)cc3)sc2n1 (stereo not drawn) | –

Row | Activity [2] | logPm [4] | half-life [5] | Activity [6] | Compound | other results
18 | 1860 nM | -4.4 | 27.2 min | – | COc1ccc2nc(NC(=O)C(CC3CCCC3)c3ccc(S(=O)(=O)NCC(=O)O)cc3)sc2n1 (stereo not drawn) | Activity (Mus musculus [8]): 20%; Activity (Mus musculus [9]): 26%; solubility [3]: > 570 µg/mL
19 | 897 nM | -4.4 | 23.1 min | – | COc1ccc2nc(NC(=O)C(CC3CCCC3)c3ccc(S(N)(=O)=O)cc3)sc2n1 (stereo not drawn) | solubility [7]: < 2 µg/mL; Activity (Mus musculus [10]): 22%
20 | 583 nM | -3.8 | – | – | COc1ccc2nc(NC(=O)C(CC3CCCC3)c3ccc(S(=O)(=O)Nc4ccccc4)cc3)sc2n1 (stereo not drawn) | –
21 | 489 nM | – | – | 411% | O=C(Nc1nc2cccnc2s1)c1ccccc1 | –
22 | – | – | – | – | CCC(=O)[N-]S(=O)(=O)c1ccc(C(CC2CCCC2)C(=O)Nc2nc3ccc(OC)nc3s2)cc1.[Na+] (stereo not drawn) | solubility [11]: 11 µg/mL
23 | 207 nM | -4.3 | < 1.5 min | – | COc1ccc2nc(NC(=O)C(CC3CCCC3)c3ccc(S(=O)(=O)NCc4ccncc4)cc3)sc2n1 (stereo not drawn) | solubility [7]: 10 µg/mL (≈ 18.1 µM)
24 | – | – | – | – | CCCC(=O)[N-]S(=O)(=O)c1ccc(C(CC2CCCC2)C(=O)Nc2nc3ccc(OC)nc3s2)cc1.[Na+] (stereo not drawn) | solubility [11]: 26 µg/mL
25 | 377 nM | -4.6 | < 1.5 min | 281% | COc1ccc2nc(NC(=O)C(CC3CCCC3)c3ccc(S(=O)(=O)NCc4cccnc4)cc3)sc2n1 (stereo not drawn) | Activity (Mus musculus [1]): inactive
26 | 66 nM | -4.1 | < 1.5 min | – | COc1ccc2nc(NC(=O)C(CC3CCCC3)c3ccc(S(=O)(=O)N(C)Cc4nccn4C)cc3)sc2n1 (stereo not drawn) | –
27 | 1450 nM | -5.1 | 25.3 min | – | COc1ccc2nc(NC(=O)C(CC3CCCC3)c3ccc(S(=O)(=O)NCc4cccs4)cc3)sc2n1 (stereo not drawn) | –
28 | – | -4.4 | 2.2 min | – | CCCC(=O)NS(=O)(=O)c1ccc(C(CC2CCCC2)C(=O)Nc2nc3ccc(OC)nc3s2)cc1 (stereo not drawn) [listing 2 of 2 here] | –
29 | 302 nM | -7 | 4.8 min | 78% | COc1ccc2nc(NC(=O)C(CC3CCCC3)c3ccc(S(=O)(=O)NC4CCCCC4)cc3)sc2n1 (stereo not drawn) | –
30 | – | -4.1 | 4.8 min | – | CCC(=O)NS(=O)(=O)c1ccc(C(CC2CCCC2)C(=O)Nc2nc3ccc(OC)nc3s2)cc1 (stereo not drawn) | –
31 | 295 nM | -3.3 | 17.8 min | 221% | COc1ccc2nc(NC(=O)C(CC3CCCC3)c3ccc(S(=O)(=O)N(C)C)cc3)sc2n1 (stereo not drawn) | –
32 | 39 nM | -3.9 | 9.1 min | 498% | COc1ccc2nc(NC(=O)C(CC3CCCC3)c3ccc(S(=O)(=O)N4CCN(C)CC4)cc3)sc2n1 (stereo not drawn) | Activity (Mus musculus [12]): Active; solubility [7]: 50 µg/mL (≈ 92 µM); Activity (Mus musculus [13]): inactive; Activity [14]: 11 mM; Activity (Mus musculus [15]): inactive
33 | 305 nM | -4.5 | 13.1 min | – | COc1ccc2nc(NC(=O)C(CC3CCCC3)c3ccc(S(=O)(=O)NC4CCOCC4)cc3)sc2n1 (stereo not drawn) | –
34 | 117 nM | -4.8 | 9 min | – | COc1ccc2nc(NC(=O)C(CC3CCCC3)c3ccc(S(=O)(=O)NCCN(C)C)cc3)sc2n1 (stereo not drawn) | –
